From ChEMBL document CHEMBL1795242, “Peptidomimetic inhibitors of bacterial peptide deformylase” (Bioorg Med Chem Lett, 2011)
Values after ≈ are worked out from the molar mass of the structure shown.

Columns and labels:
[1] = molecular target: T1, Peptide deformylase (Escherichia coli, UniProt Q9JN24); test: Inhibition of Escherichia coli nickel containing peptide deformylase
T1 sequence (Q9JN24 whole entry): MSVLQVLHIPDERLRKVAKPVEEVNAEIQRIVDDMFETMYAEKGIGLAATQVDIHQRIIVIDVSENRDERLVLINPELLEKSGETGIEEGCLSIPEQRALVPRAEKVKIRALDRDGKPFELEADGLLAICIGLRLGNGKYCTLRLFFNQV

[2] = tested on: Haemophilus influenzae; test: Antibacterial activity against Haemophilus influenzae; format: functional
Summary of the method: (§1)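 MIC against respiratory-tract-infection pathogens: Gram-positive S. pneumoniae and Gram-negative H. influenzae and M. catarrhalis. Where more than one strain was tested, the MIC is given as a range across strains. The minimum number of strains was 3 for H. influenzae and 1 for M. catarrhalis.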

[3] = tested on: Streptococcus pneumoniae; test: Antibacterial activity against Streptococcus pneumoniae; format: functional; summary of the method: as §1
[4] = tested on: Moraxella catarrhalis; test: Antibacterial activity against Moraxella catarrhalis; format: functional; summary of the method: as §1
[5] = molecular target: T2, Peptide deformylase (Escherichia coli) (UniProt Q9JN24); test: Inhibition of Escherichia coli nickel containing peptide deformylase at 1 uM
T2 sequence (whole entry): T1 sequence (Q9JN24 whole entry)

| SMILES | IC50 [1] [µM] | MIC [2] [µg/mL] | MIC [3] [µg/mL] | MIC [4] [µg/mL] | inhibition [5] [%] |
| --- | --- | --- | --- | --- | --- |
| COc1ccc(C(=O)N2CCCN2C(=O)[C@H](CC2CCCC2)CN(O)C=O)cc1 | 0.05 | 16 (≈ 39.7 µM) | 4 (≈ 9.91 µM) |  |  |
| O=CN(O)C[C@@H](CC1CCCC1)C(=O)N1CCCCN1C(=O)c1ccccc1 | 0.5 | 1 (≈ 2.58 µM) | 0.5 (≈ 1.29 µM) |  |  |
| O=CN(O)C[C@@H](CC1CCCC1)C(=O)N1CCCCN1C(=O)Nc1ccc(F)cc1 | 0.01 | < 0.125 | 4 (≈ 9.51 µM) |  |  |
| O=CN(O)C[C@@H](CC1CCCC1)C(=O)N1CCCN1C(=O)c1cccnc1 | 0.3 | 2 (≈ 5.34 µM) |  |  |  |
| CC(C)(C)OC(=O)N1CCCCN1C(=O)[C@H](CC1CCCC1)CN(O)C=O | 0.009 | 1 (≈ 2.61 µM) | 4 (≈ 10.4 µM) |  |  |
| COc1cccc(NC(=O)N2CCCCN2C(=O)[C@H](CC2CCCC2)CN(O)C=O)c1 | 0.02 | < 0.125 | 2 (≈ 4.62 µM) |  |  |
| O=CN(O)C[C@@H](CC1CCCC1)C(=O)N1CCCN1C(=O)c1ccc(F)cc1 | 0.02 | 4 (≈ 10.2 µM) |  |  |  |
| O=CN(O)C[C@@H](CC1CCCC1)C(=O)N1CCCCN1C(=O)c1ccncc1 | 0.3 | 2 (≈ 5.15 µM) | 2 (≈ 5.15 µM) |  |  |
| O=CN(O)C[C@@H](CC1CCCC1)C(=O)N1CCCCN1C(=O)c1ccc(F)cc1 | 0.06 | 0.5 (≈ 1.23 µM) | 0.5 (≈ 1.23 µM) |  |  |
| O=CN(O)C[C@@H](CC1CCCC1)C(=O)N1CCCCN1C(=O)c1ccco1 | 0.005 | < 0.125 | 0.5 (≈ 1.32 µM) | < 0.125 |  |
| O=CN(O)C[C@@H](CC1CCCC1)C(=O)N1CCCN1C(=O)Nc1ccccc1 | 0.01 | < 0.125 | 4 (≈ 10.3 µM) |  |  |
| O=CN(O)C[C@@H](CC1CCCC1)C(=O)N1CCCCN1C(=O)c1ccoc1 | 0.006 | 0.125 (≈ 0.331 µM) | 0.5 (≈ 1.32 µM) | < 0.03 |  |
| O=CN(O)C[C@@H](CC1CCCC1)C(=O)N1CCCN1C(=O)c1ccoc1 | 0.01 | 1 (≈ 2.75 µM) |  |  |  |
| O=C(C[C@@H](CC1CCCC1)C(=O)N1CCCCN1C(=O)Nc1ccccc1)NO | 0.02 | 1 (≈ 2.48 µM) | 4 (≈ 9.94 µM) |  |  |
| O=CN(O)C[C@@H](CC1CCCC1)C(=O)N1CCCN1C(=O)c1ccncc1 | 0.06 | 2 (≈ 5.34 µM) | 16 (≈ 42.7 µM) |  |  |
| COc1ccc(C(=O)N2CCCCN2C(=O)[C@H](CC2CCCC2)CN(O)C=O)cc1 | 0.1 | 1 (≈ 2.4 µM) | 0.5 (≈ 1.2 µM) |  |  |
| O=CN(O)C[C@@H](CC1CCCC1)C(=O)N1CCCN1C(=O)c1ccccc1 | 0.07 | 2 (≈ 5.36 µM) |  |  |  |

| SMILES | IC50 [1] [µM] | MIC [2] [µg/mL] | MIC [3] [µg/mL] | MIC [4] [µg/mL] | inhibition [5] [%] |
| --- | --- | --- | --- | --- | --- |
| O=CN(O)C[C@@H](CC1CCCC1)C(=O)N1CCCN1C(=O)C1CCCCC1 | 0.04 | 4 (≈ 10.5 µM) |  |  |  |
| O=CN(O)C[C@@H](CC1CCCC1)C(=O)N1CCCCN1C(=O)Nc1ccccc1 | 0.02 | < 0.125 | 2 (≈ 4.97 µM) |  |  |
| O=CN(O)C[C@@H](CC1CCCC1)C(=O)N1CCCCN1C(=O)Cc1ccccc1 | 0.06 | 0.25 (≈ 0.623 µM) | 0.5 (≈ 1.25 µM) |  |  |
| O=CN(O)C[C@@H](CC1CCCC1)C(=O)N1CCCCN1C(=O)c1cccnc1 |  |  |  |  | 40 |
| COCC(=O)N1CCCN1C(=O)[C@H](CC1CCCC1)CN(O)C=O | 0.06 | 1 (≈ 2.93 µM) |  |  |  |
| O=CN(O)C[C@@H](CC1CCCC1)C(=O)N1CCCN1C(=O)c1ccco1 | 0.03 | < 0.125 | 4 (≈ 11 µM) | < 0.125 |  |
| O=CN(O)C[C@@H](CC1CCCC1)C(=O)N1CCCCN1C(=O)Nc1ccc(C(F)(F)F)cc1 | 0.009 | 0.25 (≈ 0.531 µM) |  |  |  |
| O=CN(O)C[C@@H](CC1CCCC1)C(=O)N1CCCN1C(=O)Nc1ccc(C(F)(F)F)cc1 | 0.03 | 2 (≈ 4.38 µM) | 2 (≈ 4.38 µM) | 0.06 (≈ 0.131 µM) |  |
| CC(C)(C)OC(=O)N1CCCN1C(=O)[C@H](CC1CCCC1)CN(O)C=O | 0.03 | 0.5 (≈ 1.35 µM) | 8 (≈ 21.7 µM) | < 0.125 |  |
| COc1cccc(NC(=O)N2CCCN2C(=O)[C@H](CC2CCCC2)CN(O)C=O)c1 | 0.01 | < 0.125 | 4 (≈ 9.56 µM) |  |  |
| O=CN(O)C[C@@H](CC1CCCC1)C(=O)N1CCCN1C(=O)Cc1ccccc1 | 0.03 | 2 (≈ 5.16 µM) | 4 (≈ 10.3 µM) |  |  |
| COCC(=O)N1CCCCN1C(=O)[C@H](CC1CCCC1)CN(O)C=O | 0.2 | 0.25 (≈ 0.703 µM) | 1 (≈ 2.81 µM) |  |  |
| O=CN(O)C[C@@H](CC1CCCC1)C(=O)N1CCCCN1C(=O)C1CCCCC1 | 0.2 | 4 (≈ 10.2 µM) | 0.5 (≈ 1.27 µM) |  |  |
| COc1ccccc1NC(=O)N1CCCCN1C(=O)[C@H](CC1CCCC1)CN(O)C=O | 0.01 | 0.5 (≈ 1.16 µM) | 4 (≈ 9.25 µM) |  |  |
| COc1ccccc1NC(=O)N1CCCN1C(=O)[C@H](CC1CCCC1)CN(O)C=O | 0.007 | 1 (≈ 2.39 µM) | 8 (≈ 19.1 µM) | 0.25 (≈ 0.597 µM) |  |
| O=CN(O)C[C@@H](CC1CCCC1)C(=O)N1CCCN1C(=O)Nc1ccc(F)cc1 | 0.01 | < 0.125 | 8 (≈ 19.7 µM) |  |  |
| O=C(C[C@@H](CC1CCCC1)C(=O)N1CCCCN1C(=O)c1ccco1)NO | 0.008 | 0.06 (≈ 0.159 µM) | 2 (≈ 5.3 µM) | 0.06 (≈ 0.159 µM) |  |
